For 58 compounds, Survival results are on record in ChEMBL document CHEMBL4257575, “Discovery of Novel Flavonoid Dimers To Reverse Multidrug Resistance Protein 1 (MRP1, ABCC1) Mediated Drug Resistance in Cancers Using a High Throughput Platform with "Click Chemistry"” (J Med Chem, 2018).

In this data set the target is Multidrug resistance-associated protein 1 (Homo sapiens, UniProt P33527). Put plainly: Inhibition of MRP1 in human 2008/MRP1 cells assessed as potentiation of doxorubicin-induced cytotoxicity by measuring cell survival at 2 uM after 5 days by MTS assay relative to control. Format: cell-based. To be noted: 120 h. A digest of the protocol: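 2008/MRP1 cells (retroviral human MRP1 transfectant; RPMI 1640, 10% FBS) at 4,000 per well, with 100 nM doxorubicin plus crude, unpurified click products in DMSO: 2 µM in the primary screen, 1 µM in the secondary. Incubated 5 days at 37 °C. MTS/PMS added for 2 h at 37 °C, absorbance read at 490 nm. % survival is relative to wells without DOX or product. Run in triplicate, at least three experiments.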
Background: Formazan colour is commonly taken as a measure of viable cells.

Multidrug resistance-associated protein 1, sequence (P33527 whole entry): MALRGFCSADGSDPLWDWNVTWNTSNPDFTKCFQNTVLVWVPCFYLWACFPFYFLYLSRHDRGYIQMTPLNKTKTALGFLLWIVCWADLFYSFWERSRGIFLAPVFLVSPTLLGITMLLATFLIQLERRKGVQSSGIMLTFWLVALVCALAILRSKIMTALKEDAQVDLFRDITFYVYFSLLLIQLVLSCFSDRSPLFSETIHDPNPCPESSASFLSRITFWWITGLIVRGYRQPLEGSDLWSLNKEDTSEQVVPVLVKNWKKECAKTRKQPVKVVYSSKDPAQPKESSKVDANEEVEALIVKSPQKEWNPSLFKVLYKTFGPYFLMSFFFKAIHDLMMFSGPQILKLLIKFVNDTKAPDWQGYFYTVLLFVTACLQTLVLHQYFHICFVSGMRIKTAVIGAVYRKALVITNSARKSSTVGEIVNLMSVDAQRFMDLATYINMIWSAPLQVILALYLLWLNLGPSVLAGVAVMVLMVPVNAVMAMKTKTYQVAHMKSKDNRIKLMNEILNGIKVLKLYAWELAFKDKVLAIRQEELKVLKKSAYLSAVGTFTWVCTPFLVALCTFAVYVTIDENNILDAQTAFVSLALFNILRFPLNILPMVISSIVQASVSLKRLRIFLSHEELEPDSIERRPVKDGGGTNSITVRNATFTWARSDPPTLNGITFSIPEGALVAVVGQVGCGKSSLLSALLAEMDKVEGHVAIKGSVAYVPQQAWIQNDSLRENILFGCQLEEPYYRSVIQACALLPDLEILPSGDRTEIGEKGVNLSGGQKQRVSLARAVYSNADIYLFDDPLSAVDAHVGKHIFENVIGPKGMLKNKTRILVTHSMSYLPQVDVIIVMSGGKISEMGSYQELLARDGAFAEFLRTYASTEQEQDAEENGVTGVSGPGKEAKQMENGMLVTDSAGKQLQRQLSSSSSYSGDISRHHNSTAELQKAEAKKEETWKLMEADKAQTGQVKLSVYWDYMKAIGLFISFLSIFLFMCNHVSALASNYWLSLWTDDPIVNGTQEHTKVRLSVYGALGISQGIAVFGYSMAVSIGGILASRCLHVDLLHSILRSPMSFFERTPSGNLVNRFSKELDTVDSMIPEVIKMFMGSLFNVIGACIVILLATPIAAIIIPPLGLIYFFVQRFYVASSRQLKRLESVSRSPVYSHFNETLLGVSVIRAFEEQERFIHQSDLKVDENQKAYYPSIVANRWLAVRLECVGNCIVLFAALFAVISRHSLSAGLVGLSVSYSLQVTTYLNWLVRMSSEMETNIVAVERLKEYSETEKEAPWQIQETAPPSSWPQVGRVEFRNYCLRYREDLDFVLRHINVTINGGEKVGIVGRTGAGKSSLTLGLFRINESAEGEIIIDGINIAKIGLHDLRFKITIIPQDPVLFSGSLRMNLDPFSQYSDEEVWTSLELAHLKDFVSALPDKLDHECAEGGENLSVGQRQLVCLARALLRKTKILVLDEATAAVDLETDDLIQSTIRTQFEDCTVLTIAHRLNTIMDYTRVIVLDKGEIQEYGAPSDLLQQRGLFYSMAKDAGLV

As to `CCc1ccc(O)c(C(=O)/C=C/c2ccc(OCCCCc3cn(CCOCCOc4ccc(-c5oc6ccccc6c(=O)c5OCc5cccc(OC)c5)cc4)nn3)cc2)c1`, the Survival worked out at 76%.

Regarding `C#Cc1ccc(C#C)cc1`, the Survival came out at 86%.

With `O=c1cc(-c2ccc(OCCCc3cn(CCOCCOCCOc4ccc(-c5cc(=O)c6ccccc6o5)cc4)nn3)cc2)oc2ccccc12`, the Survival was determined as 56%.

Regarding `C#CCCCOc1ccc2c(=O)cc(-c3ccccc3)oc2c1`, the Survival worked out at 85%.

Consider `Cc1ccc2oc(-c3ccc(OCCCCc4cn(CCOCCOc5cccc(-c6oc7ccccc7c(=O)c6OCc6ccccc6)c5)nn4)cc3)cc(=O)c2c1`, for which the Survival is on record as 55%.

As to `O=c1cc(-c2ccc(OCCOCCn3cc(CN4CCN(Cc5cn(CCOCCOc6ccc(-c7cc(=O)c8ccccc8o7)cc6)nn5)CC4)nn3)cc2)oc2ccccc12`, the Survival is listed as 116%.

`O=c1cc(-c2ccc(OCCOCCn3cc(CN4CCN(Cc5cn(CCOCCOc6ccc(-c7cc(=O)c8cc(F)ccc8o7)cc6)nn5)CC4)nn3)cc2)oc2ccc(F)cc12`: the Survival amounted to 86%.

In the case of `O=c1cc(-c2ccccc2)oc2cc(OCCOCc3cn(CCOCCOc4cccc(-c5oc6ccccc6c(=O)c5OCc5ccccc5)c4)nn3)ccc12`, the Survival was 77%.

On to `O=c1cc(-c2ccccc2)oc2cc(OCCN(Cc3ccccc3)Cc3cn(CCOc4cccc5c(=O)cc(-c6ccccc6)oc45)nn3)ccc12`, for which the Survival worked out at 80%.

Regarding `[N-]=[N+]=NCCOCCOc1ccc(-c2oc3ccccc3c(=O)c2OCc2ccccc2)cc1`, the Survival is 72%.

Regarding `O=c1cc(-c2ccccc2)oc2cc(OCCCc3cn(CCOCCOCCOc4ccc5c(=O)cc(-c6ccccc6)oc5c4)nn3)ccc12`, the Survival was 57%.

For `O=c1cc(-c2ccccc2)oc2cc(OCCN(Cc3ccccc3)Cc3cn(CCOCCOCCOc4ccc(-c5oc6ccccc6c(=O)c5OCc5ccccc5)cc4)nn3)ccc12`, the Survival worked out at 65%.

Consider `CN(CCN(C)Cc1cn(CCOCCOc2ccc(-c3oc4ccccc4c(=O)c3OCc3ccccc3)cc2)nn1)Cc1cn(CCOCCOc2ccc(-c3oc4ccccc4c(=O)c3OCc3ccccc3)cc2)nn1`, for which the Survival is reported as 76%.

In the case of `Cc1ccc(C(=O)/C=C/c2ccc(OCCCCc3cn(CCOCCOc4ccc(-c5cc(=O)c6cc(F)ccc6o5)cc4)nn3)cc2)c(O)c1`, the Survival was 71%.

As for `COc1cccc(COc2c(-c3ccc(OCCOCCn4cc(CN5CCN(Cc6cn(CCOCCOc7ccc(-c8oc9ccccc9c(=O)c8OCc8cccc(OC)c8)cc7)nn6)CC5)nn4)cc3)oc3ccccc3c2=O)c1`, the Survival turned out to be 85%.

In the case of `Cc1ccc(O)c(C(=O)/C=C/c2ccc(OCCCCc3cn(CCOCCOCCOc4ccc(-c5cc(=O)c6cc(F)ccc6o5)cc4)nn3)cc2)c1`, the Survival came to 72%.

In the case of `O=c1cc(-c2ccc(OCCOCCOCCn3cc(CN(Cc4cn(CCOCCOCCOc5ccc(-c6cc(=O)c7cc(F)ccc7o6)cc5)nn4)Cc4cn(CCOCCOCCOc5ccc(-c6cc(=O)c7cc(F)ccc7o6)cc5)nn4)nn3)cc2)oc2ccc(F)cc12`, the Survival came to 77%.

Consider `O=C(/C=C/c1ccc(OCCCCc2cn(CCOCCOc3cccc(-c4oc5ccccc5c(=O)c4OCc4ccccc4)c3)nn2)cc1)c1ccccc1O`, for which the Survival worked out at 83%.

Take `O=c1cc(-c2ccc(OCCCc3cn(CCOCCOCCOc4ccc(-c5oc6ccccc6c(=O)c5OCc5ccccc5)cc4)nn3)cc2)oc2ccc(F)cc12`: the Survival came to 75%.

As for `Cc1ccc(O)c(C(=O)/C=C/c2ccc(OCCCCc3cn(CCOCCOc4ccc(-c5cc(=O)c6ccccc6o5)cc4)nn3)cc2)c1`, the Survival was 60%.

On to `O=C(/C=C/c1ccc(OCCCCc2cn(CCOCCOc3ccc4c(=O)cc(-c5ccccc5)oc4c3)nn2)cc1)c1ccc(F)cc1O`, for which the Survival worked out at 64%.

Consider `O=Cc1ccc(OCCCCc2cn(CCOCCOc3ccc(-c4oc5ccccc5c(=O)c4OCc4ccccc4)cc3)nn2)cc1`, for which the Survival turned out to be 59%.

In the case of `C#CCCCCOc1ccc(/C=C/C(=O)c2ccccc2O)cc1`, the Survival worked out at 102%.

Regarding `COc1cccc(COc2c(-c3ccc(OCCOCCn4cc(CCCOc5ccc(-c6cc(=O)c7ccc(F)cc7o6)cc5)nn4)cc3)oc3ccccc3c2=O)c1`, the Survival came out at 61%.

With `O=c1cc(-c2ccccc2)oc2cc(OCCOCCOCCn3cc(-c4ccc(-c5cn(CCOCCOCCOc6ccc7c(=O)cc(-c8ccccc8)oc7c6)nn5)cc4)nn3)ccc12`, the Survival was determined as 88%.

`Cc1ccc2oc(-c3ccc(OCCOCCOCCn4cc(CN(CCOc5ccc6c(=O)cc(-c7ccccc7)oc6c5)Cc5ccccc5)nn4)cc3)cc(=O)c2c1`: the Survival is given as 53%.

Regarding `Cc1ccc2oc(-c3ccc(OCCOCCOCCn4cc(CCCOc5ccc(-c6nc7ccccc7c(=O)[nH]6)cc5)nn4)cc3)cc(=O)c2c1`, the Survival is recorded as 72%.

Consider `O=c1cc(-c2ccc(OCCCc3cn(CCOCCOc4cccc(-c5oc6ccccc6c(=O)c5OCc5ccccc5)c4)nn3)cc2)oc2ccc(F)cc12`, for which the Survival was determined as 79%.

`Cc1ccc2oc(-c3ccc(OCCOCCOCCn4cc(CCCCOc5ccc6c(=O)cc(-c7ccccc7)oc6c5)nn4)cc3)cc(=O)c2c1`: the Survival is recorded as 51%.

In the case of `O=c1c(OCc2ccccc2)c(-c2ccc(OCCOCCn3cc(CN(Cc4ccccc4)Cc4cn(CCOCCOc5ccc(-c6oc7ccccc7c(=O)c6OCc6ccccc6)cc5)nn4)nn3)cc2)oc2ccccc12`, the Survival worked out at 62%.

On to `O=c1cc(-c2ccccc2)oc2cc(OCCOCCn3cc(CCCOc4ccc(-c5cc(=O)c6cc(F)ccc6o5)cc4)nn3)ccc12`, for which the Survival was 111%.

Regarding `O=c1c(OCc2ccccc2)c(-c2ccc(OCCOCCn3cc(CNc4ccccc4)nn3)cc2)oc2ccccc12`, the Survival is listed as 91%.

Turning to `CN(CCN(C)Cc1cn(CCOc2ccc3occ(-c4ccccc4)c(=O)c3c2)nn1)Cc1cn(CCOc2ccc3c(=O)cc(-c4ccccc4)oc3c2)nn1`, the Survival is listed as 90%.

`O=c1cc(-c2ccccc2)oc2cc(OCCOCCOCCn3cc(COCCOc4ccc5c(=O)cc(-c6ccccc6)oc5c4)nn3)ccc12`: the Survival came out at 60%.

For `O=c1cc(-c2ccc(OCCOCCn3cc(CN(Cc4cn(CCOCCOc5ccc(-c6cc(=O)c7cc(F)ccc7o6)cc5)nn4)Cc4cn(CCOCCOc5ccc(-c6cc(=O)c7cc(F)ccc7o6)cc5)nn4)nn3)cc2)oc2ccc(F)cc12`, the Survival is 76%.

`C#CCCCOc1ccc(-c2cc(=O)c3cc(F)ccc3o2)cc1`: the Survival was 81%.

With `C#CCCCCOc1ccc(/C=C/C(=O)c2ccc(C)cc2O)cc1`, the Survival came to 100%.

Regarding `O=Cc1ccc(OCCCCc2cn(CCOCCOCCOc3ccc4c(=O)cc(-c5ccccc5)oc4c3)nn2)cc1`, the Survival is listed as 81%.

As for `O=c1cc(-c2ccc(OCCOCCOCCn3cc(COCCOc4ccc5c(=O)cc(-c6ccccc6)oc5c4)nn3)cc2)oc2ccccc12`, the Survival worked out at 59%.

Turning to `O=Cc1ccc(OCCCCc2cn(CCOCCOCCOc3ccc(-c4oc5ccccc5c(=O)c4OCc4ccccc4)cc3)nn2)cc1`, the Survival came out at 75%.

In the case of `O=c1cc(-c2ccc(OCCCc3cn(CCOc4cccc5c(=O)cc(-c6ccccc6)oc45)nn3)cc2)oc2cc(F)ccc12`, the Survival was found to be 77%.

With `O=C(/C=C/c1ccc(OCCCCc2cn(CCOCCOc3ccc(-c4oc5ccccc5c(=O)c4OCc4ccccc4)cc3)nn2)cc1)c1ccc(F)cc1O`, the Survival is 69%.

`CN(CCN(C)Cc1cn(CCOCCOc2ccc(-c3cc(=O)c4ccccc4o3)cc2)nn1)Cc1cn(CCOCCOc2ccc(-c3cc(=O)c4ccccc4o3)cc2)nn1`: the Survival is listed as 87%.

In the case of `CCc1ccc(O)c(C(=O)/C=C/c2ccc(OCCCCc3cn(CCOCCOCCOc4ccc(-c5cc(=O)c6ccccc6o5)cc4)nn3)cc2)c1`, the Survival is 60%.

On to `Cc1ccc(C(=O)/C=C/c2ccc(OCCCCc3cn(CCOCCOCCOc4ccc(-c5cc(=O)c6cc(C)ccc6o5)cc4)nn3)cc2)c(O)c1`, for which the Survival stood at 61%.

For `Cc1ccc2oc(-c3ccc(OCCOCCOCCn4cc(CCN5C(=O)c6ccccc6C5=O)nn4)cc3)cc(=O)c2c1`, the Survival is given as 81%.

As to `Cc1ccc2oc(-c3ccc(OCCOCCOCCn4cc(CN(C)CCN(C)Cc5cn(CCOCCOCCOc6ccc(-c7cc(=O)c8cc(C)ccc8o7)cc6)nn5)nn4)cc3)cc(=O)c2c1`, the Survival came out at 76%.

In the case of `O=c1cc(-c2ccccc2)oc2cc(OCCOCCn3cc(COCCOc4ccc5c(=O)cc(-c6ccccc6)oc5c4)nn3)ccc12`, the Survival turned out to be 60%.

Take `C#CCCCOc1ccc(-c2cc(=O)c3ccc(F)cc3o2)cc1`: the Survival was 79%.

Consider `O=c1cc(-c2ccc(OCCOCCn3cc(CN(Cc4cn(CCOCCOc5ccc(-c6cc(=O)c7ccccc7o6)cc5)nn4)Cc4cn(CCOCCOc5ccc(-c6cc(=O)c7ccccc7o6)cc5)nn4)nn3)cc2)oc2ccccc12`, for which the Survival is listed as 82%.

With `O=c1cc(-c2ccccc2)oc2cc(OCCCCc3cn(CCOc4cccc5c(=O)cc(-c6ccccc6)oc45)nn3)ccc12`, the Survival stood at 60%.

As for `Cc1ccc2oc(-c3ccc(OCCOCCOCCn4cc(CCCCOc5ccc(/C=C/C(=O)c6ccccc6O)cc5)nn4)cc3)cc(=O)c2c1`, the Survival is reported as 61%.

In the case of `O=c1cc(-c2ccc(OCCOCCn3cc(CNc4ccccc4)nn3)cc2)oc2ccc(F)cc12`, the Survival was found to be 81%.

Turning to `Cc1ccc2oc(-c3ccc(OCCOCCOCCn4cc(CCCCOc5ccc(/C=C/C(=O)c6ccc(F)cc6O)cc5)nn4)cc3)cc(=O)c2c1`, the Survival came to 63%.

On to `O=c1cc(-c2ccc(OCCOCCOCCn3cc(CCCOc4ccc(-c5cc(=O)c6cc(F)ccc6o5)cc4)nn3)cc2)oc2ccccc12`, for which the Survival came to 79%.

Consider `C#CCCCCOc1ccc(/C=C/C(=O)c2cc(C)ccc2O)cc1`, for which the Survival was found to be 100%.

Regarding `COCOc1cc(OCc2ccccc2)c2c(=O)cc(-c3ccc(OCCCc4cn(CCOCCOCCOc5ccc(-c6cc(=O)c7cc(C)ccc7o6)cc5)nn4)cc3)oc2c1`, the Survival is 53%.

For the compound `O=C(/C=C/c1ccc(OCCCCc2cn(CCOCCOCCOc3ccc(-c4cc(=O)c5ccccc5o4)cc3)nn2)cc1)c1ccccc1O`, the Survival was 65%.
